Reference: ChEMBL document CHEMBL3102810, “Alkylamino derivatives of pyrazinamide: synthesis and antimycobacterial evaluation” (Bioorg Med Chem Lett, 2014)
Converted amounts (≈) assume the structure as drawn. The source made the active and inactive calls. No cut-off for these calls is given here.

Key:
Trichosporon asahii = assay: Antifungal activity against Trichosporon asahii 1188 after 72 to 120 hrs by microdilution broth method; format: functional, organism-based
Pichia kudriavzevii = assay: Antifungal activity against Candida krusei E28 after 72 to 120 hrs by microdilution broth method; format: functional, organism-based
[1] = system: Trichophyton mentagrophytes; assay: Antifungal activity against Trichophyton mentagrophytes 445 after 72 to 120 hrs by microdilution broth method; format: functional, organism-based
Aspergillus fumigatus = assay: Antifungal activity against Aspergillus fumigatus 231 after 72 to 120 hrs by microdilution broth method; format: functional, organism-based
[2] = system: Staphylococcus epidermidis; assay: Antibacterial activity against Staphylococcus epidermidis H 6966/08 up to 500 uM after 24 to 48 hrs by microdilution broth method; format: functional, organism-based
Method in brief: (§1)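 Antibacterial screen with compound concentrations up to a highest level of 500 µM. Results expressed as MIC in µM.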

Mycobacterium avium [3] = assay: Antimycobacterial activity against pyrazinamide-resistant Mycobacterium avium CNCTC My 80/72 after 5 days by microplate alamar blue assay; format: functional; settings: CNCTC My 80/72, 120 h
Method in brief: (§2)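 Microplate alamar blue assay run at pH 5.6, using conditions optimized for pyrazinamide. Strains came from the Czech National Collection of Type Cultures. MIC was read in µg/mL and converted to µM using molecular weight.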

Staphylococcus aureus = assay: Antibacterial activity against Staphylococcus aureus CCM 4516/08 after 24 to 48 hrs by microdilution broth method; format: functional, organism-based; method in brief: as §1
Klebsiella pneumoniae [4] = assay: Antibacterial activity against ESBL positive Klebsiella pneumoniae J 14368/08 after 24 to 48 hrs by microdilution broth method; format: functional, organism-based; method in brief: as §1
Nakaseomyces glabratus = assay: Antifungal activity against Candida glabrata 20/I after 72 to 120 hrs by microdilution broth method; format: functional, organism-based
Pseudomonas aeruginosa = assay: Antibacterial activity against Pseudomonas aeruginosa CCM 1961 after 24 to 48 hrs by microdilution broth method; format: functional, organism-based; method in brief: as §1
Klebsiella pneumoniae [5] = assay: Antibacterial activity against Klebsiella pneumoniae D 11750/08 after 24 to 48 hrs by microdilution broth method; format: functional, organism-based; method in brief: as §1
Candida tropicalis = assay: Antifungal activity against Candida tropicalis 156 after 72 to 120 hrs by microdilution broth method; format: functional, organism-based
Mycobacterium kansasii = assay: Antimycobacterial activity against pyrazinamide-resistant Mycobacterium kansasii CNCTC My 235/80 after 5 days by microplate alamar blue assay; format: functional; settings: CNCTC My 235/80, 120 h; method in brief: as §2
[6] = system: Staphylococcus epidermidis; assay: Antibacterial activity against methicillin-resistant Staphylococcus epidermidis H 5996/08 after 24 to 48 hrs by microdilution broth method; format: functional, organism-based
Escherichia coli = assay: Antibacterial activity against Escherichia coli CCM 4517 after 24 to 48 hrs by microdilution broth method; format: functional, organism-based; method in brief: as §1
Enterococcus sp. = assay: Antibacterial activity against Enterococcus sp. J 14365/08 after 24 to 48 hrs by microdilution broth method; format: functional, organism-based; method in brief: as §1
[7] = system: Trichophyton mentagrophytes; assay: Antifungal activity against Trichophyton mentagrophytes after 72 to 120 hrs by microdilution broth method; format: functional, organism-based
[8] = system: Staphylococcus epidermidis; assay: Antibacterial activity against Staphylococcus epidermidis H 6966/08 after 48 hrs by microdilution broth method; format: functional; method in brief: as §1
Lichtheimia corymbifera = assay: Antifungal activity against Absidia corymbifera 272 after 72 to 120 hrs by microdilution broth method; format: functional, organism-based
Mycobacterium avium [9] = assay: Antimycobacterial activity against pyrazinamide-resistant Mycobacterium avium CNCTC My 152/73 after 5 days by microplate alamar blue assay; format: functional; settings: CNCTC My 152/73, 120 h; method in brief: as §2
[10] = system: Mycobacterium tuberculosis; assay: Antimycobacterial activity against Mycobacterium tuberculosis H37Rv CNCTC My 331/88 after 5 days by microplate alamar blue assay; format: functional; settings: H37Rv CNCTC My 331/88, 120 h; method in brief: as §2
Candida albicans = assay: Antifungal activity against Candida albicans ATCC 44859 after 72 to 120 hrs by microdilution broth method; format: functional, organism-based
[11] = Lipophilicity, log K of the compound by HPLC analysis; format: physicochemical

Compound | Activity (Trichosporon asahii) | Activity (Pichia kudriavzevii) | Activity [1] | Activity (Aspergillus fumigatus) | Activity [2] | MIC (Mycobacterium avium [3]) [µg/mL] | Activity (Staphylococcus aureus) | Activity (Klebsiella pneumoniae [4]) | Activity (Nakaseomyces glabratus) | Activity (Pseudomonas aeruginosa) | Activity (Klebsiella pneumoniae [5]) | Activity (Candida tropicalis) | MIC (Mycobacterium kansasii) | Activity [6] | Activity (Escherichia coli) | Activity (Enterococcus sp.) | Activity [7] | Activity [8] | Activity (Lichtheimia corymbifera) | MIC (Mycobacterium avium [9]) [µg/mL] | also measured
NC(=O)c1cncc(NCCCc2ccccc2)n1 | inactive | inactive | inactive | inactive | inactive | > 100 | inactive | inactive | inactive | inactive | inactive | inactive | > 100 µg/mL | inactive | inactive | inactive | inactive | inactive | inactive | > 100 | MIC [10]: > 100 µg/mL; Activity (Candida albicans): inactive; log K [11]: 0.0741
CCCNc1cnc(C(N)=O)cn1 | inactive | inactive | inactive | inactive | inactive | > 100 | inactive | inactive | inactive | inactive | inactive | inactive | > 100 µg/mL | inactive | inactive | inactive | inactive | inactive | inactive | > 100 | MIC [10]: > 100 µg/mL; Activity (Candida albicans): inactive; log K [11]: -0.3878
CCNc1cnc(C(N)=O)cn1 | inactive | inactive | inactive | inactive | inactive | > 100 | inactive | inactive | inactive | inactive | inactive | inactive | > 100 µg/mL | inactive | inactive | inactive | inactive | inactive | inactive | > 100 | MIC [10]: > 100 µg/mL; Activity (Candida albicans): inactive; log K [11]: -0.552
CCCNc1cncc(C(N)=O)n1 | inactive | inactive | inactive | inactive | inactive | > 100 | inactive | inactive | inactive | inactive | inactive | inactive | > 100 µg/mL | inactive | inactive | inactive | inactive | inactive | inactive | > 100 | MIC [10]: > 100 µg/mL; Activity (Candida albicans): inactive; log K [11]: -0.4386
NNC(=O)c1ccncc1 [ISONIAZID] | – | – | – | – | – | 12.5 (≈ 91.1 µM) | – | – | – | – | – | – | 11 µM | – | – | – | – | – | – | 6.25 (≈ 45.6 µM) | MIC [10]: 3 µM; log K [11]: -0.7432
NC(=O)c1cncc(N)n1 | inactive | inactive | inactive | inactive | inactive | > 100 | inactive | inactive | inactive | inactive | inactive | inactive | > 100 µg/mL | inactive | inactive | inactive | inactive | inactive | inactive | > 100 | MIC [10]: > 100 µg/mL; Activity (Candida albicans): inactive; log K [11]: -0.7814
CNc1cnc(C(N)=O)cn1 | inactive | inactive | inactive | inactive | inactive | > 100 | inactive | inactive | inactive | inactive | inactive | inactive | > 100 µg/mL | inactive | inactive | inactive | inactive | inactive | inactive | > 100 | MIC [10]: > 100 µg/mL; Activity (Candida albicans): inactive; log K [11]: -0.6878
CCCCNc1cnc(C(N)=O)cn1 | inactive | inactive | inactive | inactive | inactive | > 100 | inactive | inactive | inactive | inactive | inactive | inactive | > 100 µg/mL | inactive | inactive | inactive | inactive | inactive | inactive | > 100 | MIC [10]: > 100 µg/mL; Activity (Candida albicans): inactive; log K [11]: -0.191
NC(=O)c1cnc(NCCCc2ccccc2)cn1 | inactive | inactive | inactive | inactive | inactive | > 100 | inactive | inactive | inactive | inactive | inactive | inactive | 100 µg/mL | inactive | inactive | inactive | inactive | inactive | inactive | > 100 | MIC [10]: 98 µM; Activity (Candida albicans): inactive; log K [11]: 0.1408
CCCCNc1cncc(C(N)=O)n1 | inactive | inactive | inactive | inactive | inactive | > 100 | inactive | inactive | inactive | inactive | inactive | inactive | > 100 µg/mL | inactive | inactive | inactive | inactive | inactive | inactive | > 100 | MIC [10]: 100 µg/mL; Activity (Candida albicans): inactive; log K [11]: -0.2162
CCCCCCNc1cnc(C(N)=O)cn1 | inactive | inactive | inactive | inactive | inactive | > 100 | inactive | inactive | inactive | inactive | inactive | inactive | 100 µg/mL | inactive | inactive | inactive | inactive | inactive | inactive | > 100 | MIC [10]: 225 µM; Activity (Candida albicans): inactive; log K [11]: 0.2389
CNc1cncc(C(N)=O)n1 | inactive | inactive | inactive | inactive | inactive | – | inactive | inactive | inactive | inactive | inactive | inactive | – | inactive | inactive | inactive | inactive | inactive | inactive | – | Activity (Candida albicans): inactive
